Source: ChEMBL document CHEMBL1152672, “Side chain azasteroids and thiasteroids as sterol methyltransferase inhibitors in ergosterol biosynthesis” (2009)
Values after ≈ are worked out from the molar mass of the structure shown.

Tests used:
[1] = molecular target: T1, Sterol 24-C-methyltransferase (Yarrowia lipolytica) (UniProt Q6C2D9); experiment: Inhibition of Yarrowia lipolytica 24-SMT assessed as zymosterol-3-trimethylsilyl derivative level at 2 ug/mL after 48 hrs by GC-MS analysis relative to untreated control; set-up: scale not given: the % may be the effect or the level left
T1 sequence (whole entry): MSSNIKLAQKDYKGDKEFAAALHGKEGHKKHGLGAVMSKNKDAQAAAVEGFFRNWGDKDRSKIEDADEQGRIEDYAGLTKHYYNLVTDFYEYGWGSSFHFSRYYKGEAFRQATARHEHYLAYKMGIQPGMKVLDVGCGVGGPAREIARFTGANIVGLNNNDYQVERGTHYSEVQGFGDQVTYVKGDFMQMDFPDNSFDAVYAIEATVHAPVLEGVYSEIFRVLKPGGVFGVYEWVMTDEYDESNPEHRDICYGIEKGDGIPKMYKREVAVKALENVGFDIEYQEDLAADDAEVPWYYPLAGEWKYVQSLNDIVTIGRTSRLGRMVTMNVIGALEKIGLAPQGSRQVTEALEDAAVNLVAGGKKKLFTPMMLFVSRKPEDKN
Procedure, shortened: (§1)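 Whole-cell sterol profiling. Y. lipolytica at 50,000 CFU/mL was exposed to compounds added from ethanol for 48 ± 2 h at 28 °C, and the MIC/2 and/or MIC/4 wells were used. Cells were pelleted and PBS-washed, then saponified in 1 M NaOH at 70 °C for 1 h. Sterols were extracted into TBME with a cholesterol internal standard and silylated to TMS ethers. GC-MS full scan, with each sterol given as % of total integrated quantifier-ion area.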

[2] = molecular target: T1, Sterol 24-C-methyltransferase (Yarrowia lipolytica); experiment: Inhibition of Yarrowia lipolytica 24-sterol C-methyltransferase assessed as ergosterol-3-trimethylsilyl derivative level at 2 ug/mL after 48 hrs by GC-MS analysis relative to untreated control; set-up: scale not given: the % may be the effect or the level left; procedure, shortened: as §1
[3] = molecular target: T1, Sterol 24-C-methyltransferase (Yarrowia lipolytica); experiment: Inhibition of Yarrowia lipolytica 24-SMT assessed as 5-dehydroepisterol-3-trimethylsilyl derivative at 2 ug/mL after 48 hrs by GC-MS analysis relative to untreated control; set-up: scale not given: the % may be the effect or the level left; procedure, shortened: as §1
[4] = molecular target: T1, Sterol 24-C-methyltransferase (Yarrowia lipolytica); experiment: Inhibition of Yarrowia lipolytica 24-sterol C-methyltransferase assessed as ergosterol-3-trimethylsilyl derivative level at 1 ug/mL after 48 hrs by GC-MS analysis relative to untreated control; set-up: scale not given: the % may be the effect or the level left; procedure, shortened: as §1
[5] = molecular target: T1, Sterol 24-C-methyltransferase (Yarrowia lipolytica); experiment: Inhibition of Yarrowia lipolytica 24-sterol C-methyltransferase assessed as cholesta-5,7,24-trien-3-trimethylsilyl derivative at 1 ug/mL after 48 hrs by GC-MS analysis relative to untreated control; set-up: scale not given: the % may be the effect or the level left; procedure, shortened: as §1
[6] = molecular target: T1, Sterol 24-C-methyltransferase (Yarrowia lipolytica); experiment: Inhibition of Yarrowia lipolytica 24-SMT assessed as cholesta-7,24-dien-3-trimethylsilyl derivative at 2 ug/mL after 48 hrs by GC-MS analysis relative to untreated control; set-up: scale not given: the % may be the effect or the level left; procedure, shortened: as §1
[7] = molecular target: T1, Sterol 24-C-methyltransferase (Yarrowia lipolytica); experiment: Inhibition of Yarrowia lipolytica 24-SMT assessed as 5-dehydroepisterol-3-trimethylsilyl derivative at 1 ug/mL after 48 hrs by GC-MS analysis relative to untreated control; set-up: scale not given: the % may be the effect or the level left; procedure, shortened: as §1
[8] = molecular target: T1, Sterol 24-C-methyltransferase (Yarrowia lipolytica); experiment: Inhibition of Yarrowia lipolytica 24-SMT assessed as dehydroergosterol-3-trimethylsilyl derivative at 1 ug/mL after 48 hrs by GC-MS analysis relative to untreated control; set-up: scale not given: the % may be the effect or the level left; procedure, shortened: as §1
[9] = molecular target: T1, Sterol 24-C-methyltransferase (Yarrowia lipolytica); experiment: Inhibition of Yarrowia lipolytica 24-SMT assessed as cholesta-5,7,24-trien-3-trimethylsilyl derivative at 2 ug/mL after 48 hrs by GC-MS analysis relative to untreated control; set-up: scale not given: the % may be the effect or the level left; procedure, shortened: as §1
[10] = molecular target: T1, Sterol 24-C-methyltransferase (Yarrowia lipolytica); experiment: Inhibition of Yarrowia lipolytica 24-SMT assessed as cholesta-7,24-dien-3-trimethylsilyl derivative at 1 ug/mL after 48 hrs by GC-MS analysis relative to untreated control; set-up: scale not given: the % may be the effect or the level left; procedure, shortened: as §1
[11] = system: Yarrowia lipolytica; experiment: Antimicrobial activity against Yarrowia lipolytica after 48 hrs; assay type: functional
Procedure, shortened: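 Broth dilution MIC per DIN 58940-84. Log-phase Y. lipolytica in yeast extract/peptone/glucose medium, counted against a 0.5 McFarland standard (A570) and seeded at 50,000 CFU/mL in 2 mL wells. Compounds added from ethanol; final concentrations 2 to 0.06125 µg/mL unless otherwise stated. Plates incubated 48 ± 2 h at 28 °C. MIC is the lowest concentration with no visible growth.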

[12] = molecular target: T1, Sterol 24-C-methyltransferase (Yarrowia lipolytica); experiment: Inhibition of Yarrowia lipolytica 24-SMT assessed as dehydroergosterol-3-trimethylsilyl derivative at 2 ug/mL after 48 hrs by GC-MS analysis relative to untreated control; set-up: scale not given: the % may be the effect or the level left; procedure, shortened: as §1
[13] = molecular target: T1, Sterol 24-C-methyltransferase (Yarrowia lipolytica); experiment: Inhibition of Yarrowia lipolytica 24-SMT assessed as lanosterol-3-trimethylsilyl derivative at 0.2 ug/mL after 48 hrs by GC-MS analysis relative to untreated control; set-up: scale not given: the % may be the effect or the level left; procedure, shortened: as §1
[14] = molecular target: T1, Sterol 24-C-methyltransferase (Yarrowia lipolytica); experiment: Inhibition of Yarrowia lipolytica 24-SMT assessed as 14-alpha-methylergosta-8,24(28)-dien-3beta,6alpha-di-trimethylsilyl derivative at 0.2 ug/mL after 48 hrs by GC-MS analysis relative to untreated control; set-up: scale not given: the % may be the effect or the level left
Procedure, shortened: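 Y. lipolytica whole cells, inoculated at 50,000 CFU/mL in yeast extract/peptone/glucose medium, exposed to compound (ethanol solution, 10 µL per 2 mL well), 48 ± 2 h, 28 °C. Wells at MIC/2 and/or MIC/4 pelleted, saponified in 1 M NaOH at 70 °C for 1 h, extracted with TBME and silylated. GC–MS with cholesterol internal standard. Each sterol given as percent of total integrated area; ethanol-only wells as control.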

[15] = molecular target: T1, Sterol 24-C-methyltransferase (Yarrowia lipolytica); experiment: Inhibition of Yarrowia lipolytica 24-SMT assessed as dehydroergosterol-3-trimethylsilyl derivative at 0.2 ug/mL after 48 hrs by GC-MS analysis relative to untreated control; set-up: scale not given: the % may be the effect or the level left; procedure, shortened: as §1
[16] = molecular target: T1, Sterol 24-C-methyltransferase (Yarrowia lipolytica); experiment: Inhibition of Yarrowia lipolytica 24-SMT assessed as ergosterol-3-trimethylsilyl derivative level at 0.2 ug/mL after 48 hrs by GC-MS analysis relative to untreated control; set-up: scale not given: the % may be the effect or the level left; procedure, shortened: as §1

SMILES | Activity [1] | Activity [2] | Activity [3] | Activity [4] | Activity [5] | Activity [6] | Activity [7] | Activity [8] | Activity [9] | Activity [10] | MIC [11] | Activity [12] | Activity [13] | Activity [14] | Activity [15] | Activity [16]
C[C@H](CNCCN1CCCC1)[C@H]1CC[C@H]2C3=CC[C@H]4C[C@@H](O)CC[C@]4(C)[C@H]3CC[C@]12C | 0.4% | 3.3% | 3.6% | 1.7% | 24.3% | 6% | 4.8% | 65.4% | 46.6% | 3.6% | > 2 µg/mL | 40.1% |  |  |  | 
CC(=O)N1CCN(c2ccc(OCC3COC(Cn4ccnc4)(c4ccc(Cl)cc4Cl)O3)cc2)CC1 (configuration not stated) [KETOCONAZOLE] |  |  |  |  |  |  |  |  |  |  | 0.5 µg/mL (≈ 0.941 µM) |  | 28.9% | 2.4% | 59.1% | 9.6%
